One block for each compound: values may come before it. Activity calls are given as the source filed them. The calls are words filed in the database; no cut-off is given here.
How the values were obtained:
[1] = target: T1, Tubulin (Bos taurus, UniProt Q6B856+Q862L2+Q862F3); experiment: Inhibition of bovine brain tubulin assessed as rate of assembly preincubated for 15 mins by turbidimetry
Summary of the method: (§1)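 Bovine brain tubulin at 10 µM (1.0 mg/mL) in 0.8 M monosodium glutamate pH 6.6 with 4% DMSO and varying compound was preincubated 15 min at 30 °C, then chilled. GTP was added to 0.4 mM final and the temperature jumped from 0 to 30 °C. Turbidity was followed at 350 nm, scoring either maximum rate or extent of assembly at 20 min.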

[2] = target: T1, Tubulin; experiment: Inhibition of bovine brain tubulin assessed as extent of assembly preincubated for 15 mins by turbidimetry; summary of the method: as §1
[3] = target: Tubulin (Bos taurus) (UniProt Q6B856+Q862L2+Q862F3); experiment: Displacement of [3H]colchicine from bovine brain tubulin at 500 uM after 10 mins by liquid scintillation counting
[4] = test system: HeLa; experiment: Induction of apoptosis in human HeLa cells assessed as reduction in Mcl-1 expression at 25 uM after 48 hrs by Western blot analysis; type: functional, cell-based
Summary of the method: (§2)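 HeLa cells treated 24 or 48 h at 25 µM, then lysed. 20 µg protein per lane was run on SDS-PAGE and transferred to PVDF. Membranes were probed 2 h at room temperature for cleaved caspase-9, caspase-3, cleaved PARP, Bcl-2, Mcl-1 or Bax, with peroxidase secondary antibody and ECL. β-Actin reprobe served as loading control.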

[5] = test system: HeLa; experiment: Induction of apoptosis in human HeLa cells assessed as early apoptotic cells at 25 uM after 24 hrs using Annexin-V/PI staining by flow cytometry (reference value: 5.26 %); type: functional
[6] = test system: HeLa; experiment: Induction of DNA damage in human HeLa cells assessed as increase in phosphorylated form of histone gamma-H2A.X level at 25 uM after 24 hrs by Western blot analysis; type: functional, cell-based
Summary of the method: (§3)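 HeLa cells treated 24 or 48 h at 25 µM, then washed in PBS and lysed 30 min on ice. 20 µg protein per lane was resolved on 7.5–15% SDS-PAGE and blotted to PVDF. Blots were probed for cyclin B, p-cdc2 Tyr15, cdc25C and γH2A.X, with β-actin reprobe as loading control and ECL detection.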

[7] = Antiproliferative activity against human SEM cells assessed as reduction in cell viability after 72 hrs by MTT assay; type: functional, cell-based
Summary of the method: (§4)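 Cells kept in RPMI-1640 (Jurkat, SEM, RS4;11) or DMEM (A549, HeLa, IGROV-1, HT-29) with 10% FBS plus penicillin/streptomycin. 8×10^3 cells per well were left 18 h at 37 °C in 5% CO2. Medium was then replaced with fresh medium holding graded compound concentrations from 10 mM DMSO stocks. Cells were incubated 72 h and viability read by MTT. IC50 is the mean ± SEM from dose–response curves of at least three independent experiments.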

[8] = test system: PBL; experiment: Cytotoxicity against PHA-stimulated human PBLs assessed as reduction in cell growth; type: cell-based
Summary of the method: (§5)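 Peripheral blood lymphocytes from healthy donors, tested either resting (no PHA) or PHA-stimulated. Value is the concentration reducing cell growth by 50%, mean ± SEM of three separate experiments.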

[9] = test system: PBL; experiment: Cytotoxicity against resting human PBLs assessed as reduction in cell growth; type: cell-based; summary of the method: as §5
[10] = test system: LoVo; experiment: Antiproliferative activity against human LoVo cells assessed as reduction in cell viability after 72 hrs by MTT assay; type: functional, cell-based
[11] = test system: HeLa; experiment: Induction of apoptosis in human HeLa cells assessed as reduction in Mcl-1 expression at 25 uM after 24 hrs by Western blot analysis; type: functional, cell-based; summary of the method: as §2
[12] = test system: HeLa; experiment: Downregulation of phosphorylated form of cdc25c protein level in human HeLa cells at 25 uM after 24 hrs by Western blot analysis; type: functional, cell-based; summary of the method: as §3
[13] = test system: HeLa; experiment: Induction of apoptosis in human HeLa cells assessed as ROS production at 6.2 to 50 uM after 24 to 48 hrs using H2-DCFDA -based flow cytometry relative to control; type: functional, cell-based
Summary of the method: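 HeLa cells incubated 24 or 48 h at the indicated concentrations, stained with H2-DCFDA and analysed by flow cytometry. Data are mean ± SEM of three independent experiments.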

[14] = test system: HeLa; experiment: Induction of apoptosis in human HeLa cells assessed as caspase 3 cleavage at 25 uM after 24 to 48 hrs by Western blot analysis; type: functional, cell-based; summary of the method: as §2
[15] = test system: HeLa; experiment: Induction of apoptosis in human HeLa cells assessed as reduction in Bcl-2 expression at 25 uM after 24 hrs by Western blot analysis; type: functional, cell-based; summary of the method: as §2
[16] = test system: HeLa; experiment: Induction of apoptosis in human HeLa cells assessed as mitochondrial membrane depolarization after 24 to 48 hrs using JC-1 staining-based fluorescence assay; type: functional, cell-based
Summary of the method: (§6)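 Mitochondrial membrane potential was read with the JC-1 dye in HeLa cells after 24 or 48 h at graded concentrations. Data are mean ± SEM of three independent experiments.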

[17] = test system: Jurkat; experiment: Cell cycle arrest in human Jurkat cells assessed as accumulation at G2/M phase after 24 hrs by flow cytometry; type: functional, cell-based
Summary of the method: (§7)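 5×10^5 HeLa or Jurkat cells exposed to graded compound concentrations for 24 h. Cells were fixed in ice-cold 70% ethanol, lysed with RNase A/0.1% Triton X-100 buffer and stained with propidium iodide. DNA content was read by flow cytometry. Phase percentages are mean ± SEM of three independent experiments.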

[18] = test system: HeLa; experiment: Cell cycle arrest in human HeLa cells assessed as accumulation at G2/M phase at 10 to 25 uM after 24 hrs by flow cytometry; type: functional, cell-based; summary of the method: as §7
[19] = test system: HeLa; experiment: Upregulation of cdc25c protein level in human HeLa cells at 25 uM after 24 hrs by Western blot analysis; type: functional, cell-based
[20] = test system: HeLa; experiment: Upregulation of cyclin B protein level in human HeLa cells at 25 uM after 24 hrs by Western blot analysis; type: functional, cell-based
[21] = test system: HeLa; experiment: Induction of apoptosis in human HeLa cells assessed as mitochondrial membrane depolarization at 6.2 to 50 uM using JC-1 staining-based fluorescence assay; type: functional, cell-based; conditions: TDE = time-dependent effect; summary of the method: as §6
[22] = test system: HeLa; experiment: Induction of apoptosis in human HeLa cells assessed as caspase 9 cleavage at 25 uM after 24 to 48 hrs by Western blot analysis; type: functional, cell-based; summary of the method: as §2
[23] = test system: HeLa; experiment: Induction of apoptosis in human HeLa cells assessed as PARP cleavage at 25 uM after 24 to 48 hrs by Western blot analysis; type: functional, cell-based; summary of the method: as §2
[24] = test system: HeLa; experiment: Induction of apoptosis in human HeLa cells assessed as late necrotic cells at 25 uM after 24 hrs using Annexin-V/PI staining by flow cytometry (reference value: 3.70 %); type: functional
[25] = test system: CCRF-CEM; experiment: Antiproliferative activity against human CEM cells assessed as reduction in cell viability after 72 hrs by MTT assay; type: functional, cell-based
[26] = Antiproliferative activity against human RS4:11 cells assessed as reduction in cell viability after 72 hrs by MTT assay; type: functional, cell-based; conditions: RS4-11, 72 h; summary of the method: as §4
[27] = test system: HeLa; experiment: Antiproliferative activity against human HeLa cells assessed as reduction in cell viability after 72 hrs by MTT assay; type: functional, cell-based; summary of the method: as §4
[28] = test system: HeLa; experiment: Induction of apoptosis in human HeLa cells assessed as late apoptotic cells at 25 uM after 24 hrs using Annexin-V/PI staining by flow cytometry (reference value: 4.31 %); type: functional
[29] = test system: HeLa; experiment: Induction of apoptosis in human HeLa cells at 6.2 to 50 uM using Annexin-V/PI staining by flow cytometry; type: functional, cell-based; conditions: TDE = time-dependent effect
[30] = test system: HT-29; experiment: Antiproliferative activity against human HT-29 cells assessed as reduction in cell viability after 72 hrs by MTT assay; type: functional, cell-based; conditions: HT-29, 72 h; summary of the method: as §4
[31] = test system: HeLa; experiment: Cell cycle arrest in human HeLa cells assessed as accumulation at G2/M phase at 25 uM after 24 hrs by flow cytometry; type: functional; summary of the method: as §7
[32] = target: T1, Tubulin; experiment: Displacement of [3H]colchicine from bovine brain tubulin assessed as rate of assembly after 10 mins by liquid scintillation counting
[33] = test system: IGROV-1; experiment: Antiproliferative activity against human IGROV1 cells assessed as reduction in cell viability after 72 hrs by MTT assay; type: functional, cell-based; conditions: IGROV-1, 72 h; summary of the method: as §4
[34] = test system: Jurkat; experiment: Cell cycle arrest in human Jurkat cells assessed as accumulation at G2/M phase at 10 to 25 uM after 24 hrs by flow cytometry; type: functional, cell-based; summary of the method: as §7
[35] = test system: HeLa; experiment: Induction of apoptosis in human HeLa cells assessed as viable cells at 25 uM after 24 hrs using Annexin-V/PI staining by flow cytometry (reference value: 86.7 %); type: functional; conditions: read-out: Activity
[36] = test system: HeLa; experiment: Induction of apoptosis in human HeLa cells after 24 to 48 hrs using Annexin-V/PI staining by flow cytometry; type: functional, cell-based
[37] = test system: HeLa; experiment: Cell cycle arrest in human HeLa cells assessed as accumulation at G2/M phase after 24 hrs by flow cytometry; type: functional, cell-based; summary of the method: as §7
[38] = test system: HeLa; experiment: Induction of apoptosis in human HeLa cells assessed as reduction in Bcl-2 expression at 25 uM after 48 hrs by Western blot analysis; type: functional, cell-based; summary of the method: as §2
[39] = test system: HeLa; experiment: Downregulation of cdc25c protein level in human HeLa cells at 25 uM after 24 hrs by Western blot analysis; type: functional, cell-based; conditions: in the assay text read “after 48 hrs” for “after 24 hrs”; summary of the method: as §3
[40] = test system: HeLa; experiment: Upregulation of aurora kinase A protein level in human HeLa cells at 25 uM after 24 hrs by Western blot analysis; type: functional, cell-based
[41] = test system: Jurkat; experiment: Antiproliferative activity against human Jurkat cells assessed as reduction in cell viability after 72 hrs by MTT assay; type: functional, cell-based; summary of the method: as §4
[42] = test system: A549; experiment: Antiproliferative activity against human A549 cells assessed as reduction in cell viability after 72 hrs by MTT assay; type: functional, cell-based; conditions: A549, 72 h; summary of the method: as §4
[43] = test system: HeLa; experiment: Effect on PCM1 protein in human HeLa cells assessed as accumulation of pericentriolar material at 25 uM after 24 hrs by immunofluorescence microscopy; type: functional, cell-based
Summary of the method: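 After 24 h at 25 µM, HeLa cells were stained with anti-PCM1 and Alexa-conjugated secondary antibody, with phalloidin-tetramethylrhodamine B for actin and DAPI for nuclei. Cells were imaged by confocal microscopy at 60×.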

IC50 [1]: 170 µM | IC50 [2]: > 400 µM | inhibition [3]: 44%
SMILES: COc1ccc2c(c1OC)C(=O)O[C@@H]2[C@H]1c2c(cc3c(c2OC)OCO3)CCN1C [NOSCAPINE]

IC50 [10]: 42.8 µM | IC50 [1]: > 400 µM | IC50 [25]: 5.2 µM | IC50 [27]: 7.4 µM | IC50 [30]: 36.5 µM | IC50 [32]: > 400 µM | IC50 [2]: > 400 µM | IC50 [41]: 5.4 µM | inhibition [3]: 14%
SMILES: COc1ccc2c(c1OC)C(=O)O[C@@H]2[C@H]1c2c(c(-c3ccccc3)c3c(c2OC)OCO3)CCN1C
Activity [4]: Active | Activity [5]: 15.9% | Activity [6]: Active | IC50 [7]: 3.2 µM | IC50 [8]: 54.9 µM | IC50 [9]: > 200 µM | Activity [11]: Active | Activity [12]: Active | Activity [13]: Active | Activity [14]: Active | Activity [15]: inactive | Activity [16]: Dose-dependent effect | Activity [17]: Dose-dependent effect | Activity [18]: Active | Activity [19]: Active | Activity [20]: Active | Activity [21]: tde | Activity [22]: Active | Activity [23]: Active | Activity [24]: 18.1% | IC50 [26]: 2.4 µM | Activity [28]: 18.4% | Activity [29]: tde | Activity [31]: >80% | IC50 [33]: 68.1 µM | Activity [34]: Active | viability at 25 µM [35]: 7.53% | Activity [36]: Dose-dependent effect | Activity [37]: Dose-dependent effect | Activity [38]: Active | Activity [39]: Active | Activity [40]: Active

IC50 [10]: 28.8 µM | IC50 [25]: 25.8 µM | IC50 [30]: 47.8 µM | IC50 [42]: > 100 µM | IC50 [41]: 11.3 µM
SMILES: COc1ccc(-c2c3c(c(OC)c4c2OCO4)[C@H]([C@H]2OC(=O)c4c2ccc(OC)c4OC)N(C)CC3)cc1
IC50 [7]: 15.1 µM | IC50 [8]: > 200 µM | IC50 [9]: > 200 µM | IC50 [26]: 12.6 µM | IC50 [33]: 55.6 µM

SMILES: COC(=O)Nc1nc2cc(C(=O)c3cccs3)ccc2[nH]1
Activity [43]: Active

From ChEMBL document CHEMBL3351414, “Novel 9'-substituted-noscapines: synthesis with Suzuki cross-coupling, structure elucidation and biological evaluation” (Eur J Med Chem, 2014)
